According to article PMC7507839 (Investigational new drugs, 2018):
“Also recorded” adds a separate entry of the source.

Columns and labels:
medullary thyroid cancer = details: monotherapy; cited from earlier work
c-Met [1] = details: read-out: IC50 towards c-Met; cited from earlier work
tyrosine kinases = details: cited from earlier work
[2] = system: patients with metastatic or locally advanced solid tumors; assay: Phase I dose escalation: safety, DLT, MTD; format: in vivo
GTL-16 xenograft = details: twice-daily 100 mg/kg orally, cited from earlier work
[3] = system: gastric and non-small cell lung cell lines; details: a number of cell lines; most pronounced in gastric and non-small cell lung cell lines; cited from earlier work
[4] = system: ovarian cancer cell lines; details: with paclitaxel + carboplatin, multiple ovarian cancer cell lines; cited from earlier work
c-Met [5] = details: GTL-16 gastric cancer cells, cited from earlier work
[6] = system: metastatic or locally advanced solid tumors; assay: anti-tumor activity; format: in vivo, human
Procedure, shortened: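 Adults with histologically confirmed metastatic or locally advanced solid tumors lacking standard therapy, ECOG 0–1, received test compound twice daily from 50 mg in escalating cohorts. Cycle 1 was 14 days followed by a 1-week holiday, cycles 2–4 were 14 days, and cycles from 5 on were 28 days. RECIST 1.0 imaging at end of cycle 4, then every two cycles. All patients dosed at least once analysed.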

c-Met [7] = details: A549 non-small cell lung carcinoma cell line; cited from earlier work
[8] = plasma pharmacokinetics in patients; format: in vivo, human
[9] = system: non-small cell lung cancer cell lines; details: high c-Met expressing cell lines; cited from earlier work
[10] = Dose Level 5, 550 mg BID, Fatigue
[11] = Dose Level 6, 750 mg BID, Nausea
[12] = Dose Level 7, 1050 mg BID, Nausea
[13] = Dose Level 7, 1050 mg BID, Vomiting
[14] = Dose Level 8, 1500 mg BID, Elevated ALT
[15] = Dose Level 8, 1500 mg BID, Elevated AST
[16] = Dose Level 8, 1500 mg BID, Elevated Amylase
[17] = Dose Level 8, 1500 mg BID, Hypokalaemia

COc1cc2nccc(Oc3ccc(NC(=O)C4(C(=O)Nc5ccc(F)cc5)CC4)cc3)c2cc1OC [cabozantinib]
response rate (medullary thyroid cancer): 49%
IC50 (c-Met [1]): 1.3 nM

Cn1cc(-c2cnc3ccc4ccc(CS(=O)(=O)NCc5ccccn5)cc4c(=O)c3c2)cn1 [MK-8033, 1-[3-(1-methyl-1H-pyrazol-4-yl)-5-oxo-5H-benzo[4,5]cyclohepta[1,2-b]pyridin-7-yl] -N-(pyridin-2-ylmethyl)methanesulfonamide]
selectivity (tyrosine kinases): target multiple tyrosine kinases
No. of Subjects with a DLT ([2]; Dose Level 1 (n = 1), 50 mg BID, Total): 0
No. of Subjects with a DLT ([2]; Dose Level 2 (n = 1), 100 mg BID, Total): 0
No. of Subjects with a DLT ([2]; Dose Level 3 (n = 3), 200 mg BID, Total): 0
No. of Subjects with a DLT ([2]; Dose Level 4 (n = 4), 400 mg BID, Total): 0
No. of Subjects with a DLT ([2]; Dose Level 5 (n = 7), 550 mg BID, Fatigue): 1
No. of Subjects with a DLT ([2]; Dose Level 5 (n = 7), 550 mg BID, Total): 1
Number of DLTs Grade 1 [2, 10]: 0
Number of DLTs Grade 2 [2, 10]: 0
Number of DLTs Grade 3 [2, 10]: 1
Number of DLTs Grade 4 [2, 10]: 0
No. of Subjects with a DLT ([2]; Dose Level 6 (n = 18), 750 mg BID, Nausea): 1
No. of Subjects with a DLT ([2]; Dose Level 6 (n = 18), 750 mg BID, Total): 1
Number of DLTs Grade 1 [2, 11]: 0
Number of DLTs Grade 2 [2, 11]: 1
Number of DLTs Grade 3 [2, 11]: 0
Number of DLTs Grade 4 [2, 11]: 0
No. of Subjects with a DLT ([2]; Dose Level 7 (n = 6), 1050 mg BID, Nausea): 2
No. of Subjects with a DLT ([2]; Dose Level 7 (n = 6), 1050 mg BID, Total): 2
No. of Subjects with a DLT ([2]; Dose Level 7 (n = 6), 1050 mg BID, Vomiting): 2
Number of DLTs Grade 1 [2, 12]: 0
Number of DLTs Grade 2 [2, 12]: 0
Number of DLTs Grade 3 [2, 12]: 2
Number of DLTs Grade 4 [2, 12]: 0
Number of DLTs Grade 1 [2, 13]: 0
Number of DLTs Grade 2 [2, 13]: 1
Number of DLTs Grade 3 [2, 13]: 1
Number of DLTs Grade 4 [2, 13]: 0
No. of Subjects with a DLT ([2]; Dose Level 8 (n = 3), 1500 mg BID, Elevated ALT): 1
No. of Subjects with a DLT ([2]; Dose Level 8 (n = 3), 1500 mg BID, Elevated AST): 1
No. of Subjects with a DLT ([2]; Dose Level 8 (n = 3), 1500 mg BID, Elevated Amylase): 1
No. of Subjects with a DLT ([2]; Dose Level 8 (n = 3), 1500 mg BID, Hypokalaemia): 1
No. of Subjects with a DLT ([2]; Dose Level 8 (n = 3), 1500 mg BID, Total): 2
Number of DLTs Grade 1 [2, 14]: 0
Number of DLTs Grade 2 [2, 14]: 0
Number of DLTs Grade 3 [2, 14]: 1
Number of DLTs Grade 4 [2, 14]: 0
Number of DLTs Grade 1 [2, 15]: 0
Number of DLTs Grade 2 [2, 15]: 0
Number of DLTs Grade 3 [2, 15]: 1
Number of DLTs Grade 4 [2, 15]: 0
Number of DLTs Grade 1 [2, 16]: 0
Number of DLTs Grade 2 [2, 16]: 0
Number of DLTs Grade 3 [2, 16]: 1
Number of DLTs Grade 4 [2, 16]: 0
Number of DLTs Grade 1 [2, 17]: 0
Number of DLTs Grade 2 [2, 17]: 0
Number of DLTs Grade 3 [2, 17]: 0
Number of DLTs Grade 4 [2, 17]: 1
No. of Subjects with a DLT ([2]; Part C - (n = 3), 750 mg BID, Total): 0
patients who died during the study ([2]; determined by investigators to be unrelated to MK-8033): Five
maximum tolerated dose (MTD) ([2]; dose level 6, oral): 750 mg BID
recommended phase II dose (RP2D) ([2]; dose level 6, acute and chronic toxicity, TITE-CRM): 750 mg BID
Alopecia, All Grades, % ([2]; treatment-related, n = 46): 19.6%
Anorexia, All Grades, % ([2]; treatment-related, n = 46): 17.4%
Decreased Hemoglobin, All Grades, % ([2]; treatment-related, n = 46): 6.5%
Decreased Hemoglobin, Grade ≥ 3, % ([2]; treatment-related, n = 46): 2.2%
Diarrhea, All Grades, % ([2]; treatment-related, n = 46): 6.5%
Dysgeusia, All Grades, % ([2]; treatment-related, n = 46): 8.7%
Dyspepsia, All Grades, % ([2]; treatment-related, n = 46): 6.5%
Dyspepsia, Grade ≥ 3, % ([2]; treatment-related, n = 46): 4.3%
Elevated ALT, All Grades, % ([2]; treatment-related, n = 46): 17.4%
Elevated ALT, Grade ≥ 3, % ([2]; treatment-related, n = 46): 2.2%
Elevated AST, All Grades, % ([2]; treatment-related, n = 46): 10.9%
Elevated AST, Grade ≥ 3, % ([2]; treatment-related, n = 46): 2.2%
Elevated Amylase, All Grades, % ([2]; treatment-related, n = 46): 6.5%
Elevated Amylase, Grade ≥ 3, % ([2]; treatment-related, n = 46): 4.3%
Elevated Creatinine, All Grades, % ([2]; treatment-related, n = 46): 13.0%
Elevated Lipase, All Grades, % ([2]; treatment-related, n = 46): 6.5%
Elevated Lipase, Grade ≥ 3, % ([2]; treatment-related, n = 46): 4.3%
Fatigue, All Grades, % ([2]; treatment-related, n = 46): 28.3%
Fatigue, Grade ≥ 3, % ([2]; treatment-related, n = 46): 2.2%
Headache, All Grades, % ([2]; treatment-related, n = 46): 6.5%
Hypokalemia, All Grades, % ([2]; treatment-related, n = 46): 6.5%
Hypokalemia, Grade ≥ 3, % ([2]; treatment-related, n = 46): 2.2%
Lymphopenia, All Grades, % ([2]; treatment-related, n = 46): 8.7%
Lymphopenia, Grade ≥ 3, % ([2]; treatment-related, n = 46): 4.3%
Nausea, All Grades, % ([2]; treatment-related, n = 46): 21.7%
Nausea, Grade ≥ 3, % ([2]; treatment-related, n = 46): 4.3%
Vomiting, All Grades, % ([2]; treatment-related, n = 46): 13.0%
Vomiting, Grade ≥ 3, % ([2]; treatment-related, n = 46): 2.2%
plasma concentrations relative to IC50 for target inhibition (GTL-16 xenograft; mice): exceeding the IC50 for target inhibition for 24 h/day
tolerability (GTL-16 xenograft; mice): well-tolerated
pathway activation and tumor growth (GTL-16 xenograft): inhibited
IC50 for proliferation [3]: sub-micromolar
cell growth inhibition in combination with chemotherapy [4]: synergized
autophosphorylation of c-Met in the C-terminal docking site (c-Met [5]; constitutively activated c-MET): potently inhibited
downstream signaling events such as ERK1/2 and AKT (c-Met [5]): inhibited
median progression-free survival (PFS) ([6]; 95% confidence interval 42–115 days): 57 days
PFS rate ([6]; at 6 weeks): 80.4%
PFS rate ([6]; at 12 weeks): 15.2%
patients with stable disease (SD), % ([6]; best response): 18.2%
patients with partial response (PR) ([6]; endometrioid adenocarcinoma): One
patients with best response of progressive disease (PD), % ([6]; human, in vivo): 71.7%
PFS of the responding patient ([6]; patient with endometrioid adenocarcinoma): 846 days
HGF-induced phosphorylation of c-Met (c-Met [7]): inhibited
phosphorylation of AKT and ERK1/2 (c-Met [7]): inhibited
max concentration versus dose ([8]; 50 to 1500 mg BID, dose proportionality not assessable): appears to increase with dose
Day 14/Day 1 geometric mean accumulation ratios for Cmax ([8]; 200 to 1500 mg BID dose range, not conclusive): 1.2 to 4.2
impact of co-administered omeprazole on steady state Cmax, AUC0–12h and Tmax ([8]; Part C, 770 mg BID with or without 20 mg omeprazole, two patients): no effect; also recorded: does not appear to strongly impact
Tmax ([8]; human, plasma, oral): 1 to 3 h
radiosensitization [9]: radiosensitized
IC50 (c-Met [1]): 1 nM

O=C1NC(=O)[C@@H](c2cn3c4c(cccc24)CCC3)[C@@H]1c1c[nH]c2ccccc12 [tivantinib, reference compound]
selectivity (tyrosine kinases): only binds to c-Met
IC50 (c-Met [1]): 100 nM
